Measurements as given in ChEMBL document CHEMBL3868630, “Synthesis, anti-proliferative activity, SAR study, and preliminary in vivo toxicity study of substituted N,N'-bis(arylmethyl)benzimidazolium salts against a panel of non-small cell lung cancer cell lines” (Bioorg Med Chem, 2017).

Tests used:
[1] = Cytotoxicity against human HOP92 cells assessed as cell growth at 10 uM after 48 hrs by SRB assay relative to control; assay type: functional; settings: HOP-92, 48 h, read-out: Activity
[2] = Aqueous solubility of the compound; assay type: physicochemical
[3] = Cytotoxicity against human NCI-H23 cells assessed as cell growth at 10 uM after 48 hrs by SRB assay relative to control; assay type: functional; settings: NCI-H23, 48 h, read-out: Activity
[4] = Cytotoxicity against human A549 cells assessed as decrease in cell viability after 72 hrs by MTT assay; assay type: functional, cell-based; settings: A549, 72 h
Procedure, shortened: (§1)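 Cells kept in RPMI 1640 with 10% FBS at 37 °C, 5% CO2, passaged every 2-3 days; seeded at 5,000-7,000 cells/well and left 24 h. Compounds dissolved in 1% DMSO, diluted in fresh medium to 1, 4, 16 and 32 µM, added in sextuplicate; 72 h exposure. MTT added for 3-4 h, medium removed, DMSO added for 15 min at 37 °C, OD read at 540 nm.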

[5] = Cytotoxicity against human NCI-H1975 cells assessed as decrease in cell viability after 72 hrs by MTT assay; assay type: functional, cell-based; settings: NCI-H1975, 72 h; procedure, shortened: as §1
[6] = Cytotoxicity against human A549 cells assessed as cell growth at 10 uM after 48 hrs by SRB assay relative to control; assay type: functional; settings: A549, 48 h, read-out: Activity
[7] = Cytotoxicity against human NCI-H460 cells assessed as decrease in cell viability after 72 hrs by MTT assay; assay type: functional, cell-based; settings: NCI-H460, 72 h; procedure, shortened: as §1
[8] = Cytotoxicity against human NCI-H460 cells assessed as cell growth at 10 uM after 48 hrs by SRB assay relative to control; assay type: functional; settings: NCI-H460, 48 h, read-out: Activity
[9] = Cytotoxicity against human EKVX cells assessed as cell growth at 10 uM after 48 hrs by SRB assay relative to control; assay type: functional; settings: read-out: Activity
[10] = Cytotoxicity against human HCC827 cells assessed as decrease in cell viability after 72 hrs by MTT assay; assay type: functional, cell-based; settings: HCC827, 72 h; procedure, shortened: as §1
[11] = Cytotoxicity against human NCI-H226 cells assessed as cell growth at 10 uM after 48 hrs by SRB assay relative to control; assay type: functional; settings: NCI-H226, 48 h, read-out: Activity
[12] = Cytotoxicity against human NCI-H322M cells assessed as cell growth at 10 uM after 48 hrs by SRB assay relative to control; assay type: functional; settings: read-out: Activity
[13] = Cytotoxicity against human NCI-H522 cells assessed as cell growth at 10 uM after 48 hrs by SRB assay relative to control; assay type: functional; settings: NCI-H522, 48 h, read-out: Activity
[14] = Cytotoxicity against human HOP62 cells assessed as cell growth at 10 uM after 48 hrs by SRB assay relative to control; assay type: functional; settings: HOP-62, 48 h, read-out: Activity
[15] = Growth inhibition of human NCI-H226 cells after 48 hrs by SRB assay; assay type: functional; settings: NCI-H226, 48 h
[16] = Growth inhibition of human EKVX cells after 48 hrs by SRB assay; assay type: functional
[17] = Growth inhibition of human NCI-H23 cells after 48 hrs by SRB assay; assay type: functional; settings: NCI-H23, 48 h
[18] = Growth inhibition of human A549 cells after 48 hrs by SRB assay; assay type: functional; settings: A549, 48 h
[19] = Growth inhibition of human HOP92 cells after 48 hrs by SRB assay; assay type: functional; settings: HOP-92, 48 h
[20] = Growth inhibition of human NCI-H322M cells after 48 hrs by SRB assay; assay type: functional; settings: for CC50: read-out: LC50 (the source's name)
[21] = Growth inhibition of human NCI-H460 cells after 48 hrs by SRB assay; assay type: functional; settings: NCI-H460, 48 h
[22] = Growth inhibition of human NCI-H522 cells after 48 hrs by SRB assay; assay type: functional; settings: NCI-H522, 48 h; for CC50: read-out: LC50 (the source's name)
[23] = Growth inhibition of human HOP62 cells after 48 hrs by SRB assay; assay type: functional; settings: HOP-62, 48 h; for CC50: read-out: LC50 (the source's name)

Structure (SMILES) | solubility [2] [µg/mL] | growth at 10 µM [1] [%] | growth at 10 µM [3] [%] | IC50 [4] [µM] | IC50 [5] [nM] | growth at 10 µM [6] [%] | IC50 [7] [µM] | growth at 10 µM [8] [%] | growth at 10 µM [9] [%] | IC50 [10] [µM] | growth at 10 µM [11] [%] | growth at 10 µM [12] [%] | growth at 10 µM [14] [%] | GI50 [15] [nM] | TGI [15] [µM] | GI50 [16] [nM] | TGI [16] [µM] | TGI [17] [µM] | GI50 [18] [nM] | TGI [18] [µM] | other results
COCCOCCOCc1n(Cc2ccc3ccccc3c2)c2ccccc2[n+]1Cc1ccc2ccccc2c1.[Br-] | 700 | -32.1 | 5.56 | 5 | 3000 | 33.1 | 3 | 10.3 | 47.4 | 5 | 17.2 | 40.5 | 17.1 |  |  |  |  |  |  |  | growth at 10 µM [13]: -16.6%
Cc1n(Cc2ccc3ccccc3n2)c2ccccc2[n+]1Cc1ccc2ccccc2n1.[Cl-] | 1100 | 52 | 75.8 | 9 | 2000 | 87.9 | 3 | 95.8 | 102 | 7 | 89.6 | 94.9 | 82.7 |  |  |  |  |  |  |  | growth at 10 µM [13]: 56.6%
Cc1cc2c(cc1C)[n+](Cc1ccc3ccccc3n1)cn2Cc1ccc2ccccc2n1.[Cl-] | 1400 | -27.3 | 1.58 | 4 | < 1000 | 30.4 | 2 | 0.34 | 39.6 | 3 | 9.61 | 36 | 4.38 | 1590 | 4.01 | 2290 | 11.1 | 3.53 | 2830 | 13 | LC50 [15]: > 100 µM; LC50 [16]: 66 µM; GI50 [17]: 736 nM; LC50 [17]: 29.6 µM; LC50 [18]: 63.5 µM; GI50 [19]: 484 nM; LC50 [19]: 5.22 µM; TGI [19]: 2000 nM; GI50 [20]: 1370 nM; TGI [20]: 8.62 µM; CC50 [20]: 30.5 µM; GI50 [21]: 630 nM; LC50 [21]: 6.2 µM; TGI [21]: 2.21 µM; GI50 [22]: 704 nM; TGI [22]: 2470 nM; CC50 [22]: 6.89 µM; GI50 [23]: 1270 nM; TGI [23]: 3.13 µM; CC50 [23]: 7.72 µM
Cc1n(Cc2ccc3ccccc3c2)c2ccccc2[n+]1Cc1ccc2ccccc2c1.[Br-] | < 500 | -68.2 | -29.5 | 4 | 2000 | 8.96 | 3 | -73.9 | 9.57 | 4 | -9.12 | 9.37 | -62 | 1440 | 3.2 | 1780 | 4.08 | 2.76 | 1760 | 3.4 | LC50 [18]: 6.55 µM; GI50 [19]: 31.7 nM; LC50 [19]: 5.03 µM; TGI [19]: 2060 nM; GI50 [20]: 1560 nM; TGI [20]: 3 µM; CC50 [20]: 5.78 µM; GI50 [21]: 1470 nM; TGI [21]: 3.02 µM; GI50 [22]: 36 nM; TGI [22]: 2270 nM; GI50 [23]: 1690 nM; TGI [23]: 3.24 µM
OCCCc1n(Cc2ccc3ccccc3c2)c2ccccc2[n+]1Cc1ccc2ccccc2c1.[Br-] | < 500 | -24.3 | 19 | 10 | 4000 | 68.4 | 4 | 18.4 | 47.6 | 6 | 48.5 | 49.9 | 37.5 | 2230 | 10.5 | 3680 | 19.4 | 8.17 | 6970 | 31.4 | LC50 [15]: 99.6 µM; LC50 [16]: 70.6 µM; GI50 [17]: 1650 nM; LC50 [17]: 56.8 µM; LC50 [18]: > 100 µM; GI50 [19]: 566 nM; LC50 [19]: 69.1 µM; TGI [19]: 3100 nM; GI50 [20]: 2150 nM; TGI [20]: 9.1 µM; CC50 [20]: 31.7 µM; GI50 [21]: 2430 nM; LC50 [21]: 80.3 µM; TGI [21]: 9.57 µM; GI50 [22]: 1050 nM; TGI [22]: 3950 nM; CC50 [22]: 84.4 µM; GI50 [23]: 2320 nM; TGI [23]: 11.6 µM; CC50 [23]: 82.7 µM
[Cl-].c1ccc2nc(Cn3c[n+](Cc4ccc5ccccc5n4)c4ccccc43)ccc2c1 | 2400 | -8.16 | 32 | 10 | 3000 | 54 | 4 | 32.4 | 74.7 | 6 | 37.1 | 78.1 | 53.8 | 4130 | 20.4 | 5700 | 23.7 | 10.3 | 11600 | 25.9 | LC50 [15]: 78.2 µM; LC50 [16]: 72.1 µM; GI50 [17]: 1470 nM; LC50 [17]: 49.4 µM; LC50 [18]: 58 µM; GI50 [19]: 930 nM; LC50 [19]: 25 µM; TGI [19]: 4300 nM; GI50 [20]: 3680 nM; TGI [20]: 17.1 µM; CC50 [20]: 43.5 µM; GI50 [21]: 2800 nM; LC50 [21]: 41.8 µM; TGI [21]: 12.3 µM; GI50 [22]: 1560 nM; TGI [22]: 9720 nM; CC50 [22]: 44.7 µM; GI50 [23]: 2970 nM; TGI [23]: 13.7 µM; CC50 [23]: 41 µM
Cc1cc2c(cc1C)[n+](Cc1ccc3ccccc3c1)cn2Cc1ccc2ccccc2c1.[Br-] | < 500 | -80.8 | -71.8 | 3 | 2000 | -71.3 | 2 | -76.8 | -64.3 | 2 | -25.5 | -8.28 | -73 | 1390 | 3.42 | 1370 | 2.88 | 2.28 | 1420 | 2.95 | GI50 [17]: 872 nM; GI50 [19]: 587 nM; TGI [19]: 2530 nM; GI50 [20]: 1140 nM; TGI [20]: 2.42 µM; GI50 [21]: 662 nM; GI50 [22]: 1250 nM; TGI [22]: 2990 nM; GI50 [23]: 1030 nM; TGI [23]: 2.47 µM

Second part, led by results:

solubility [2] [µg/mL] | Structure (SMILES) | growth at 10 µM [1] [%] | growth at 10 µM [3] [%] | IC50 [4] [µM] | IC50 [5] [nM] | growth at 10 µM [6] [%] | IC50 [7] [µM] | growth at 10 µM [8] [%] | growth at 10 µM [9] [%] | IC50 [10] [µM] | growth at 10 µM [11] [%] | growth at 10 µM [12] [%] | growth at 10 µM [14] [%] | GI50 [15] [nM] | TGI [15] [µM] | GI50 [16] [nM] | TGI [16] [µM] | TGI [17] [µM] | GI50 [18] [nM] | TGI [18] [µM] | other results
1000 | COCCOCCOCc1n(Cc2ccc3ccccc3c2)c2cc(C)c(C)cc2[n+]1Cc1ccc2ccccc2c1.[Br-] |  |  | 2 | < 1000 |  | < 1 |  |  | 2 |  |  |  |  |  |  |  |  |  |  | 
< 500 | COC(=O)Cc1n(Cc2ccc3ccccc3c2)c2ccccc2[n+]1Cc1ccc2ccccc2c1.[Br-] |  |  | 8 | 6000 |  | 7 |  |  | 8 |  |  |  |  |  |  |  |  |  |  | 
< 500 | COc1ccc2c(c1)n(Cc1ccc3ccccc3c1)c[n+]2Cc1ccc2ccccc2c1.[Br-] |  |  | 6 | 2000 |  | 4 |  |  | 4 |  |  |  |  |  |  |  |  |  |  | 
< 500 | OCCCc1n(Cc2ccc3ccccc3n2)c2ccccc2[n+]1Cc1ccc2ccccc2c1.[Br-] |  |  | 12 | 3000 |  | 4 |  |  | 11 |  |  |  |  |  |  |  |  |  |  | 
< 500 | O=C(OCc1ccc2ccccc2c1)c1ccc2c(c1)n(Cc1ccc3ccccc3c1)c[n+]2Cc1ccc2ccccc2c1.[Br-] |  |  | 7 | 4000 |  | 4 |  |  | 7 |  |  |  |  |  |  |  |  |  |  | 
< 500 | Cl.O=C(O)c1ccc2c(c1)n(Cc1ccc3ccccc3c1)c[n+]2Cc1ccc2ccccc2c1.[Br-] |  |  | 12 | 23000 |  | 16 |  |  | > 30 |  |  |  |  |  |  |  |  |  |  | 
< 500 | O=C(O)CCc1n(Cc2ccc3ccccc3c2)c2ccccc2[n+]1Cc1ccc2ccccc2c1.[Cl-] |  |  | > 30 | > 30000 |  | > 30 |  |  | > 30 |  |  |  |  |  |  |  |  |  |  | 
< 500 | O=C(O)c1cc2c(cc1C(=O)O)[n+](Cc1ccc3ccccc3c1)cn2Cc1ccc2ccccc2c1.[Cl-] |  |  | > 30 | > 30000 |  | > 30 |  |  | > 30 |  |  |  |  |  |  |  |  |  |  | 
